According to the M2OR odorant receptor database:
Residue numbers refer to the chain shown, from its start.

Tests used:
Conditions in all cases: stereoisomer not certain
[1] = molecular target: OR4D1 (Homo sapiens) (UniProt Q15615)
How it was run: (§1)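 Values were gathered from published papers (main text and supplementary material), with extra details requested from the original authors when needed, and checked for typos and inconsistencies. Each receptor–molecule pair is called responsive (active) if the original authors judged the measured signal statistically different from baseline, and non-responsive (inactive) otherwise. Assay methods varied by source, often transient mammalian cell-line luciferase assays. Recorded details include cell line, G-protein, co-transfected protein and tags.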

[2] = molecular target: OR4D10 (Homo sapiens) (UniProt Q8NGI6)
How it was run: as §1

[3] = molecular target: OR4D11 (Homo sapiens) (UniProt Q8NGI4)
How it was run: as §1

[4] = molecular target: OR4D2 (Homo sapiens) (UniProt P58180)
How it was run: as §1

[5] = molecular target: OR4D5 (Homo sapiens) (UniProt Q8NGN0)
How it was run: as §1

[6] = molecular target: OR4D6 (Homo sapiens) (UniProt Q8NGJ1)
How it was run: as §1

[7] = molecular target: OR4D9 (Homo sapiens) (UniProt Q8NGE8)
How it was run: as §1

[8] = molecular target: OR4E1 (Homo sapiens) (UniProt P0C645)
How it was run: as §1

[9] = molecular target: T1, OR4E2 (Homo sapiens) (UniProt Q8NGC2)
T1 sequence (whole entry): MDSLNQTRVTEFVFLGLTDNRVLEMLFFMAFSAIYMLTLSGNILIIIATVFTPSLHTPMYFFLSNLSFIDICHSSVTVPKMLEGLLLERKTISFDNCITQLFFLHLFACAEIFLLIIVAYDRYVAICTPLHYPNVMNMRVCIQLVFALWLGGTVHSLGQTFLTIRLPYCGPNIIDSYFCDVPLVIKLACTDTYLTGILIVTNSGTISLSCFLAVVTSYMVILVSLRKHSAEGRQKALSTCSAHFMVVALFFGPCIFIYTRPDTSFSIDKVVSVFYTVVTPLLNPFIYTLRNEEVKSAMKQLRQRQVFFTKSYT
How it was run: as §1

[10] = molecular target: T2, OR4F15 (Homo sapiens) (UniProt Q8NGB8)
T2 sequence (whole entry): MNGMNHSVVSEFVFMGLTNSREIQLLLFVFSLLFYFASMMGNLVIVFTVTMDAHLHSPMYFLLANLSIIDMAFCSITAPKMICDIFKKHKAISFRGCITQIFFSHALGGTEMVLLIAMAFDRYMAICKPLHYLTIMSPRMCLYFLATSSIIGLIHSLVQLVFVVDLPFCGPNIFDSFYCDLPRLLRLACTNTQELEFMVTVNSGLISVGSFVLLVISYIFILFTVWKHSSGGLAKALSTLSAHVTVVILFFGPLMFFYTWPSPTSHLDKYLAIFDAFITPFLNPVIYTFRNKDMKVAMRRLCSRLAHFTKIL
How it was run: as §1

[11] = test system: T3, OR4E2
T3 sequence (whole entry): T1 sequence (whole entry) with V118M, Q234R
How it was run: as §1

[12] = test system: T4, OR4CB P8T
T4 sequence (whole entry): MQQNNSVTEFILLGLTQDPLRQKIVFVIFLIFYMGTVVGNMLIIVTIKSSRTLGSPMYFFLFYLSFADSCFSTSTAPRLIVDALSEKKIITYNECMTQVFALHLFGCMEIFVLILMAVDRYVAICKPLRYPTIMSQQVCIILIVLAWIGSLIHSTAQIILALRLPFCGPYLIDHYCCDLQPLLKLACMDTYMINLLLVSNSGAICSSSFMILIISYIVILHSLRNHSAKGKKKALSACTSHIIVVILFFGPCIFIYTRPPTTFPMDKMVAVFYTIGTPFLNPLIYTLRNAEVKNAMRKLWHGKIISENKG
How it was run: as §1

[13] = test system: OR4CC
How it was run: as §1

[14] = test system: OR4CD V133I
How it was run: as §1

[15] = test system: OR4CF
How it was run: as §1

[16] = test system: T5, OR4CG T76A
T5 sequence (whole entry): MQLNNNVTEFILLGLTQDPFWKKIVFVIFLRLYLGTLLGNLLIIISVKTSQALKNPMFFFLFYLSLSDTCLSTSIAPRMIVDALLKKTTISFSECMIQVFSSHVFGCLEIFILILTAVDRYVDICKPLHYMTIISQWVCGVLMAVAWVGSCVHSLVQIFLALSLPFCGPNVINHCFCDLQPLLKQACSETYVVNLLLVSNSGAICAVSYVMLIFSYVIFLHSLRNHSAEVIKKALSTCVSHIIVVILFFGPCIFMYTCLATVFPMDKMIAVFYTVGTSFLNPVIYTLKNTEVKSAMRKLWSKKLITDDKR
How it was run: as §1

[17] = test system: OR4D1
How it was run: as §1

[18] = test system: OR4D2
How it was run: as §1

[19] = test system: OR4D6
How it was run: as §1

[20] = test system: T6, OR4E2 A119T
T6 sequence (whole entry): T1 sequence (whole entry) with V118M, A119T, Q234R
How it was run: as §1

Measured: odorant receptor agonist call

OR4D2 (Homo sapiens), sequence (P58180 whole entry): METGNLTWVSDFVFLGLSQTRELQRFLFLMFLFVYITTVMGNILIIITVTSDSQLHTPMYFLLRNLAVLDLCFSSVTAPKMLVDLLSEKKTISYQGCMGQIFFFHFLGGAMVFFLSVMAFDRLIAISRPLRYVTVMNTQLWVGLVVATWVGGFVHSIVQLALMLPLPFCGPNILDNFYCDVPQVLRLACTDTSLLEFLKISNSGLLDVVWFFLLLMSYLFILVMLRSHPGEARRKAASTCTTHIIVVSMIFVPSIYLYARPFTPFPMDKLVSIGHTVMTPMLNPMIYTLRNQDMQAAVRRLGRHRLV
OR4D6, sequence (as listed by the source): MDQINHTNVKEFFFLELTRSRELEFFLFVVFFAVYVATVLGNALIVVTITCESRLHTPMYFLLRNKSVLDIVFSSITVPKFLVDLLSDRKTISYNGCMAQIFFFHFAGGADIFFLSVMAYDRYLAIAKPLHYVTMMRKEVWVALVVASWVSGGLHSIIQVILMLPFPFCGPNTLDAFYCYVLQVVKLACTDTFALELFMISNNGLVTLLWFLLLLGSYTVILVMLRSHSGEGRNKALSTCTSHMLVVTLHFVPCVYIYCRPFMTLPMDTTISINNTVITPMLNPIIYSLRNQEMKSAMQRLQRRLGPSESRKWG
OR4D1 (Homo sapiens), sequence (Q15615 whole entry): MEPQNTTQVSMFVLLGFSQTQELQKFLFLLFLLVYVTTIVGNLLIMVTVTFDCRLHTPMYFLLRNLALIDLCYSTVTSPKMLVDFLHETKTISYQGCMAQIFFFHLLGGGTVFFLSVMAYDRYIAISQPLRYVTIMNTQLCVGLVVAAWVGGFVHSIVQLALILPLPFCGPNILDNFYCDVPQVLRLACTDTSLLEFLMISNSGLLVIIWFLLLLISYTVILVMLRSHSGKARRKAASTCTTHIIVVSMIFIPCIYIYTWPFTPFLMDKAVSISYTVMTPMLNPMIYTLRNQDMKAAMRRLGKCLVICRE
OR4CC, sequence (as listed by the source): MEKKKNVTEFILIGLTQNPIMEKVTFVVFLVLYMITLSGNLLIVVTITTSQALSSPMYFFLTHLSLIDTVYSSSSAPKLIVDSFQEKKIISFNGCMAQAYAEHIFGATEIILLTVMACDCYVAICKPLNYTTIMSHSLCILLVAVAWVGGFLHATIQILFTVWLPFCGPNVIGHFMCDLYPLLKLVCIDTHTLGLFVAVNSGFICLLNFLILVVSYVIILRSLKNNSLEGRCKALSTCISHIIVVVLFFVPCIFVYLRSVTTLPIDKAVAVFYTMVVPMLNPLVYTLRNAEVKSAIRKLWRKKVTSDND
OR4D10 (Homo sapiens), sequence (Q8NGI6 whole entry): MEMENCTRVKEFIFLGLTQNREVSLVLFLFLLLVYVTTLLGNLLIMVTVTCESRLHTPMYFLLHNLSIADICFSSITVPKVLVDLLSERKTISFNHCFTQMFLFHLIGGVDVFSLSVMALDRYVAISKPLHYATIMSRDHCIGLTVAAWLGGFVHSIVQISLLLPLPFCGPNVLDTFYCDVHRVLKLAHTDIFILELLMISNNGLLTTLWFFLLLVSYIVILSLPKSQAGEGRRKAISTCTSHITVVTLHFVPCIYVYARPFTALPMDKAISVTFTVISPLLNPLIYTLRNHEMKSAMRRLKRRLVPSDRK
OR4D5 (Homo sapiens), sequence (Q8NGN0 whole entry): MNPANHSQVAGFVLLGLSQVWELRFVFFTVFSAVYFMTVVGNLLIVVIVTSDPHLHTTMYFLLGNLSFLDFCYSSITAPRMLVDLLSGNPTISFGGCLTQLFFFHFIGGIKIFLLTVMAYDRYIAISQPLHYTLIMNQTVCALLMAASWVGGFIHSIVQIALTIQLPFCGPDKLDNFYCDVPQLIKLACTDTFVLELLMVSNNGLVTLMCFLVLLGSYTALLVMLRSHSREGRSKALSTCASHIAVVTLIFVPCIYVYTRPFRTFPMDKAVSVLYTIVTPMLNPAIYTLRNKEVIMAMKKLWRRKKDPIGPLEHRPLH
OR4CD V133I, sequence (as listed by the source, stated change not applied): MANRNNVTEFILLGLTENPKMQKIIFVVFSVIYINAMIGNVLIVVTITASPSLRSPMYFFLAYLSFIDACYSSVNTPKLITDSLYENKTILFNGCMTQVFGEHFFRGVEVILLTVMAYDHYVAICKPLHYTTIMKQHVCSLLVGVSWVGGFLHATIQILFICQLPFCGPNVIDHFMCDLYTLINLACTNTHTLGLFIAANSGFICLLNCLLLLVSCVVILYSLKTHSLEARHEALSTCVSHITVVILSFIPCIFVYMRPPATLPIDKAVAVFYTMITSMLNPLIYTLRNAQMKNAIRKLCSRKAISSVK
OR4CF, sequence (as listed by the source): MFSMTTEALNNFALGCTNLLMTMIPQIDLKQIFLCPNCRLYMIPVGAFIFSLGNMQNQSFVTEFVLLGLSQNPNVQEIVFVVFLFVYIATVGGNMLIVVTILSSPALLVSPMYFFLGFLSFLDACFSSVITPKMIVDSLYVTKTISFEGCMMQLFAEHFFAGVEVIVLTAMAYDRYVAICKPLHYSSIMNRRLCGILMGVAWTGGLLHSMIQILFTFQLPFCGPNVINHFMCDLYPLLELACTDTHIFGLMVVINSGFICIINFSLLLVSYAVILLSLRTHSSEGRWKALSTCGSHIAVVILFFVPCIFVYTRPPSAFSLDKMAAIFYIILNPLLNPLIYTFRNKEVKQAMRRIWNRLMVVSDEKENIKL
OR4D6 (Homo sapiens), sequence (Q8NGJ1 whole entry): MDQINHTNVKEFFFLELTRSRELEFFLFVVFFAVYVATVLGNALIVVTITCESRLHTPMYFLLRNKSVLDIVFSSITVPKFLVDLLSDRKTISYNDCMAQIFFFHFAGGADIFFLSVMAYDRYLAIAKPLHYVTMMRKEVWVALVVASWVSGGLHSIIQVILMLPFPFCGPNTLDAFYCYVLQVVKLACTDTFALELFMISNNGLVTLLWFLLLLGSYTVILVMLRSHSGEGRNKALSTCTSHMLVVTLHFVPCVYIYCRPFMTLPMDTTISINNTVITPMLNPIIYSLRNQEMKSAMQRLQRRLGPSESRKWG
OR4D1, sequence (as listed by the source): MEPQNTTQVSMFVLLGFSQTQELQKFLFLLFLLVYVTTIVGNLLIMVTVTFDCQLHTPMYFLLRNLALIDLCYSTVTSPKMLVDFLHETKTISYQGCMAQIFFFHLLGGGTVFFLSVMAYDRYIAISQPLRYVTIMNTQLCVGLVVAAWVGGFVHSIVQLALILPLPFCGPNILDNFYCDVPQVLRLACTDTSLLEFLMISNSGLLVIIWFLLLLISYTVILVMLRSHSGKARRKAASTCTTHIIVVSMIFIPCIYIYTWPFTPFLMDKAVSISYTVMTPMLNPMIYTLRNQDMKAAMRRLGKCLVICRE
OR4D2, sequence (as listed by the source): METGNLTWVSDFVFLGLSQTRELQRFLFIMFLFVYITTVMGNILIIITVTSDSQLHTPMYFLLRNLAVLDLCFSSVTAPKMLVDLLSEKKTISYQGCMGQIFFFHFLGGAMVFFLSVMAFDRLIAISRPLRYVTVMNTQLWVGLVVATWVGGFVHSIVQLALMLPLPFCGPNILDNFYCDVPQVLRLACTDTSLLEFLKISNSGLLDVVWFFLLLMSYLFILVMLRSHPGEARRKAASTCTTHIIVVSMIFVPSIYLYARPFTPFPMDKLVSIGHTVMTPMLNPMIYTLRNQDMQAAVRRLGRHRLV
OR4D9 (Homo sapiens), sequence (Q8NGE8 whole entry): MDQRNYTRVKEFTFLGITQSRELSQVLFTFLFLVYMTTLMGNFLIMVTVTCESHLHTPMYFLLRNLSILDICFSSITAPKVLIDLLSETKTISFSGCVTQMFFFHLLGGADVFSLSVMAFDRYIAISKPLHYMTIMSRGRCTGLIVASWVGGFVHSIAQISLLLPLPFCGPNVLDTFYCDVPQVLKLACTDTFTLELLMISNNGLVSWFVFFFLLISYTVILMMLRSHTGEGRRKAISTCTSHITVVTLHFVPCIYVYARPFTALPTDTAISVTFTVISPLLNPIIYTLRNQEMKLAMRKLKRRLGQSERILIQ
OR4D11 (Homo sapiens), sequence (Q8NGI4 whole entry): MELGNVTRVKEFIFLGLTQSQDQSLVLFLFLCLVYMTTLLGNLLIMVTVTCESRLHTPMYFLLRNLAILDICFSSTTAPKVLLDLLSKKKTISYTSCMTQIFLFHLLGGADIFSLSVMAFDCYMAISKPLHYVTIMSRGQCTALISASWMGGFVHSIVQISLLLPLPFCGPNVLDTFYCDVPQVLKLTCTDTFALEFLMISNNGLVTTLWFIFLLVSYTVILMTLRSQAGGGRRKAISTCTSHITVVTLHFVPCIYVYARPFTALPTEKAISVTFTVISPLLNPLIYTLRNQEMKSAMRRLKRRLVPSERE
OR4E1 (Homo sapiens), sequence (P0C645 whole entry): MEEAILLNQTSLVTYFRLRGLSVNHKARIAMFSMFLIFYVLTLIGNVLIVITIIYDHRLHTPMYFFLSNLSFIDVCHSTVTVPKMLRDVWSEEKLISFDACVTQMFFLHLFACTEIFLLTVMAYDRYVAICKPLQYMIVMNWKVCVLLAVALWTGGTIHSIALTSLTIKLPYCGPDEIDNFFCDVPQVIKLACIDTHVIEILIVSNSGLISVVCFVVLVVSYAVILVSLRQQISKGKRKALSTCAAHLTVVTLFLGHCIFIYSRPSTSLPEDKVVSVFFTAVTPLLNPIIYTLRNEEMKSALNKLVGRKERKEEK

CC(=O)c1c(C)c([N+](=O)[O-])c(C(C)(C)C)c([N+](=O)[O-])c1C
inactive: [1] | [2] | [3] | [4] | [5] | [6] | [7] | [8] | [9] | [10]

CCCCC(S)C(C)CO (stereo unspecified)
inactive: [1] | [2] | [3] | [4] | [5] | [6] | [7] | [9] | [10]

CCC(S)C(C)CO (stereo unspecified)
inactive: [1] | [2] | [3] | [4] | [5] | [6] | [7] | [9] | [10]

CC(C)=CCCC(C)=CCO
inactive: [11]

CC(CO)CS (stereo unspecified)
inactive: [1] | [2] | [3] | [4] | [5] | [6] | [7] | [9] | [10]

CC1=NC(C)C(C)S1 (stereo unspecified)
not listed: [8]
inactive: all other assays above

CCCCCC(=O)C(C)C(C)=O (stereo unspecified)
inactive: [1] | [2] | [3] | [4] | [5] | [6] | [7] | [9] | [10]

CC1CCCCCCCCCCCCC(=O)C1 (stereo unspecified)
inactive: [1] | [2] | [3] | [4] | [5] | [6] | [7] | [8] | [9] | [10]

CCC1OC(C)=C(O)C1=O (stereo unspecified)
not listed: [8]
inactive: all other assays above

CCCC(S)CCOC(C)=O (stereo unspecified)
not listed: [8]
inactive: all other assays above

CC1=C(O)C(=O)C(C)O1 (stereo unspecified)
not listed: [8]
inactive: all other assays above

CC1=C(O)C(=O)OC1C (stereo unspecified)
not listed: [8]
inactive: all other assays above

Cc1cnc(C)c(C)n1
not listed: [8]
inactive: all other assays above

CCCCCCC=CCCC=O
not listed: [8] | [15] | [20]
inactive: all other assays above

CCCCCC(S)C(C)CO (stereo unspecified)
inactive: [1] | [2] | [3] | [4] | [5] | [6] | [7] | [9] | [10]

CCC1OC(=O)C(O)=C1C (stereo unspecified)
not listed: [8]
inactive: all other assays above
